The values below come from ChEMBL document CHEMBL4725436, “Gibberellin JRA-003: A Selective Inhibitor of Nuclear Translocation of IKKα” (ACS Med Chem Lett, 2020).

For orientation: IC50 means the midpoint of a concentration-inhibition curve. The term EC50 denotes the concentration that produces a half-maximal response.

Data set [1] is described as follows: Selectivity index, ratio of IC50 for human HS895SK cells to EC50 for human SU-DHL-4 cells measured after 24 hrs by CellTiter-Glo luminescent assay. In outline:
(§1)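 High-throughput viability screen of test agents across a panel of 22 cancerous and noncancerous human cell lines. Viability was read by CellTiter-Glo luminescence.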
Background: ATP-based viability assays read luminescence as a measure of living cells.

In the next data set the test system is PSN1. Kind of data set: Cytotoxicity against human PSN1 cells assessed as reduction in cell viability measured after 24 hrs by CellTiter-Glo luminescent assay. Format: functional, cell-based. Particulars: PSN1, 24 h. A digest of the protocol:
as §1

Data set [2] in a line: Cytotoxicity against human Hs895SK cells assessed as reduction in cell viability measured after 24 hrs by CellTiter-Glo luminescent assay. Format: cell-based. Particulars: Hs 895.Sk. A digest of the protocol: as §1
The nature of data set [3]: Cytotoxicity against human Hs578Bst cells assessed as reduction in cell viability measured after 24 hrs by CellTiter-Glo luminescent assay. Format: cell-based. A digest of the protocol:
as §1

Data set [4] in a line: Selectivity index, ratio of IC50 for human Hs578Bst cells to EC50 for human HS578T cells measured after 24 hrs by CellTiter-Glo luminescent assay. It is filed as toxicity. Particulars: Hs578Bst cells (IC50) versus HS578T cells (EC50). In outline:
as §1

Another data set relates to HEK-293T. Kind of data set: Cytotoxicity against human HEK293T cells assessed as reduction in cell viability measured after 24 hrs by CellTiter-Glo luminescent assay. It is filed as cell-based. A digest of the protocol: as §1
The next data set concerns Hs-578T. The experiment in a line: Cytotoxicity against human Hs-578T cells assessed as reduction in cell viability measured after 24 hrs by CellTiter-Glo luminescent assay. Format: functional, cell-based. A digest of the protocol:
as §1

The next data set concerns RCK8. Kind of data set: Cytotoxicity against human RC-K8 cells assessed as reduction in cell viability measured after 24 hrs by CellTiter-Glo luminescent assay. The note with it: RCK8, 24 h. Format: functional, cell-based. A digest of the protocol: as §1
A short description of data set [5]: Inhibition of IKKalpha/IKKbeta in human HEK293T cells transfected with firefly luciferase gene assessed as inhibition of IL-1 beta-stimulated NF-kappaB signalling preincubated for 1 hr followed by IL-1 beta stimulation measured after 3 hrs by luciferase reporter gene assay. Format: cell-based. The note with it: HEK-293T. In general terms: Reporter assays use an easily measured gene product as a stand-in for the process of interest.

Data set [6] can be described thus: Cytotoxicity against human Hs888Lu cells assessed as reduction in cell viability measured after 24 hrs by CellTiter-Glo luminescent assay. Format: cell-based. A digest of the protocol:
as §1

Data set [7] in a line: Cytotoxicity against human Hs895T cells assessed as reduction in cell viability measured after 24 hrs by CellTiter-Glo luminescent assay. Format: functional, cell-based. In outline: as §1
Data set [8] can be described thus: Selectivity index, ratio of IC50 for human Hs578Bst cells to EC50 for human SU-DHL-4 cells measured after 24 hrs by CellTiter-Glo luminescent assay. The note with it: Hs578Bst cells (IC50) versus SU-DHL-4 cells (EC50). It is filed as toxicity. In outline:
as §1

The nature of data set [9]: Selectivity index, ratio of IC50 for human Hs888Lu cells to EC50 for human CA46 cells measured after 24 hrs by CellTiter-Glo luminescent assay. It is filed as toxicity. Particulars: Hs888Lu cells (IC50) versus CA46 cells (EC50). A digest of the protocol:
as §1

For data set [10], the target named is T1, Inhibitor of nuclear factor kappa-B kinase subunit alpha (Homo sapiens) (UniProt O15111).
T1 sequence (whole entry): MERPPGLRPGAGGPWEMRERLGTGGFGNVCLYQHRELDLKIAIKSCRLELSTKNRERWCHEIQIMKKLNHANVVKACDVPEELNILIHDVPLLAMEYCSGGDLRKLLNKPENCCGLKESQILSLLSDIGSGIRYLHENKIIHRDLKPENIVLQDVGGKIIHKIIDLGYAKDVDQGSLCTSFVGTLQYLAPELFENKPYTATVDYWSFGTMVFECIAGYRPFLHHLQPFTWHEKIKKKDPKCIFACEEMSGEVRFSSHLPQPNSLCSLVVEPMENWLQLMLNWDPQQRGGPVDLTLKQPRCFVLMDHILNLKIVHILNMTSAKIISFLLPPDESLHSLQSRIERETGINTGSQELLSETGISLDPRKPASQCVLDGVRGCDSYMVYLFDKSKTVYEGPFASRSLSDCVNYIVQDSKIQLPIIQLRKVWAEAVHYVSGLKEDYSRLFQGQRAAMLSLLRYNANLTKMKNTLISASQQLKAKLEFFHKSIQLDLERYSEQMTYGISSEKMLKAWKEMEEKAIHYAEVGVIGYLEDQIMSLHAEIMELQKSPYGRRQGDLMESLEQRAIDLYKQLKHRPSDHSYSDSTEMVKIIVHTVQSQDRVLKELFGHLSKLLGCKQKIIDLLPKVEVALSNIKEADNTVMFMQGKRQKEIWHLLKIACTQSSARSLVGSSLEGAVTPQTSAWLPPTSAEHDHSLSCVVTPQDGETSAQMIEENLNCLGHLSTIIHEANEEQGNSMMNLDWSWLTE
The experiment in a line: Inhibition of JRA-031 binding to IKKalpha in TNF-alpha-stimulated human HEK293T cells at 1 uM pretreated with compound for 1 hr followed by labeling with JRA-031 for 1 hr followed by stimulation with TNF-alpha for 1 hr by pull down based mass spectrometry. It is filed as cell-based. The note with it: HEK-293T.

For the next data set, the system named is NCI-H446. The experiment in a line: Cytotoxicity against human NCI-H446 cells assessed as reduction in cell viability measured after 24 hrs by CellTiter-Glo luminescent assay. It is filed as functional, cell-based. The note with it: NCI-H446, 24 h. In outline: as §1
A short description of data set [11]: Selectivity index, ratio of IC50 for human HS895SK cells to EC50 for human CA46 cells measured after 24 hrs by CellTiter-Glo luminescent assay. In outline:
as §1

For data set [12], the target named is T2, Inhibitor of nuclear factor kappa-B kinase subunit beta (Homo sapiens) (UniProt O14920).
T2 sequence (whole entry): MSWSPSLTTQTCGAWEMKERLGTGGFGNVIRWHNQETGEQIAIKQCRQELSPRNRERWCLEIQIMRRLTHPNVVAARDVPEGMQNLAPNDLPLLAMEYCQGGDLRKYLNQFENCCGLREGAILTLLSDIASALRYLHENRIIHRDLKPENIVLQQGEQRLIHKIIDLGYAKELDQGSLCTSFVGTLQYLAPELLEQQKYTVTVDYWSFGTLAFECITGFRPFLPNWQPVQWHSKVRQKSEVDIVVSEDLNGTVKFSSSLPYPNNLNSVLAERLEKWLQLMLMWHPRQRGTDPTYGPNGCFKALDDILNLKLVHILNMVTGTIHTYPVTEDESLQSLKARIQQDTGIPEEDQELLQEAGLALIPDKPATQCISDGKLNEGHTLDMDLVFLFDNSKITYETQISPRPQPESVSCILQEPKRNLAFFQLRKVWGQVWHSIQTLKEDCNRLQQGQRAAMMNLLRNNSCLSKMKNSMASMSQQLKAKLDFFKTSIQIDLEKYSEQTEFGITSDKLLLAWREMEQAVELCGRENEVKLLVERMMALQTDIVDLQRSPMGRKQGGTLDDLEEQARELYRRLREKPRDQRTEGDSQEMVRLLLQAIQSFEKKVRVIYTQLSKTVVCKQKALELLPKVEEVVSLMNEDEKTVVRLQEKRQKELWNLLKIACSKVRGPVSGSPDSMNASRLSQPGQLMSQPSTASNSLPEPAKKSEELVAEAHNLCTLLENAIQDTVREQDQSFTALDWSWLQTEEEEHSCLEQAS
Kind of data set: Inhibition of IKK beta nuclear translocation in human HEK-293T cells assessed as reduction in IKK beta level in nucleus at 15 uM pretreated with compound for 1 hr followed by stimulation with IL-1 beta for 3 hrs by western blot analysis. It is filed as subcellular. In outline:
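HEK 293T cells were pretreated with vehicle or test agent, then stimulated with IL-1β (or vehicle). Cells were lysed and nuclei separated, and the cytosolic and nuclear fractions were each probed for IKKα and IKKβ by Western blotting.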

The source made the active and inactive calls. No cut-off for these calls is given here.

Take `C=C1C[C@]23C[C@@]1(O)CC[C@H]2[C@@]12C=CC(=O)[C@@](C)(C(=O)O1)[C@H]2[C@@H]3C(=O)OC`: the “Ratio IC50/EC50” value in data set [1] and in data set [11] was 500 in each case. For the same molecule, the IC50 in the data set on PSN1 is over 10 µM; in [2] it was over 10 µM; in data set [3] it was over 10 µM; in the data set with HEK-293T, over 10 µM; in data set [5], 6 µM; in data set [6], over 10 µM. Also, the selectivity ratio at 24 h in [4], in [8] and in data set [9] was 500 in each case. Moreover, the EC50 in the data set with Hs-578T is under 0.04 µM; in the data set on RCK8, under 0.04 µM; in data set [7], 9.2 µM; in the data set with NCI-H446 it was 0.061 µM. Also, the inhibition result in [10] and in [12] was “Active” throughout.
